Results as given in ChEMBL document CHEMBL1152208, “The discovery of biaryl carboxamides as novel small molecule agonists of the motilin receptor” (Bioorg Med Chem Lett, 2008).

Columns and labels:
[1] = target: T1, Motilin receptor (Homo sapiens, UniProt O43193); assay: Agonist activity at human recombinant motilin receptor expressed in HEK293 cells by FLIPR assay; assay type: functional, cell-based
In short: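 HEK293 cells stably expressing human motilin receptor, seeded on poly-lysine plates 24 h before assay. Loaded with Fluo-4-AM (final) and 1 mM probenecid (final) in HEPES-buffered saline with 0.1% BSA for 1 h at 25 °C, washed, rested 20 min at 25 °C. Fluorescence change followed for 2 min after compound addition. Peak change over baseline was fitted with a 4-parameter logistic to give pEC50. Mean of at least three independent experiments (n = 2 for some).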

[2] = test system: Liver microsomes; assay: Intrinsic clearance in human liver microsome; assay type: ADME
[3] = test system: Liver microsomes; assay: Intrinsic clearance in rat liver microsome; assay type: ADME
[4] = target: T2, Cytochrome P450 3A4 (Homo sapiens, UniProt P08684); assay: Inhibition of CYP3A4 using diethoxyfluorescein substrate; assay type: ADME
[5] = target: T2, Cytochrome P450 3A4; assay: Inhibition of CYP3A4 using phenyl-piperazinyl-methyl-benzyl-resofurin substrate; assay type: ADME
[6] = Aqueous solubility of the compound; assay type: physicochemical
[7] = target: T3, Cytochrome P450 1A2 (Homo sapiens, UniProt P05177); assay: Inhibition of CYP1A2; assay type: ADME
T3 sequence (P05177 whole entry): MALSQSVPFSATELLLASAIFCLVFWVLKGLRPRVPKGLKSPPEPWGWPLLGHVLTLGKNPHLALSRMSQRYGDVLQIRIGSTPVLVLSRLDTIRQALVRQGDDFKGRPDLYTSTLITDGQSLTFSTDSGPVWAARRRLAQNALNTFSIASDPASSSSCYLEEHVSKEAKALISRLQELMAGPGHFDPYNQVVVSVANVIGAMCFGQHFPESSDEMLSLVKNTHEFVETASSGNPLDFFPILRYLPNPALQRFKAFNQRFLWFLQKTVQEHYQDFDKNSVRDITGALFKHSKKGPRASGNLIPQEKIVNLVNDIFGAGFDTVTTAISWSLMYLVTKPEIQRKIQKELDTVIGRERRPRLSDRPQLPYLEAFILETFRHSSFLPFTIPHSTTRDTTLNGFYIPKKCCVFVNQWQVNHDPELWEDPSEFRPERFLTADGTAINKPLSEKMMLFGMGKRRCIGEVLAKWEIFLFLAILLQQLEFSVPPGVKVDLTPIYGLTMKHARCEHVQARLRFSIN

[8] = target: Cytochrome P450 2C9 (Homo sapiens, UniProt P11712); assay: Inhibition of CYP2C9; assay type: ADME
[9] = target: Cytochrome P450 2C19 (Homo sapiens, UniProt P33261); assay: Inhibition of CYP2C19; assay type: ADME
[10] = target: Cytochrome P450 2D6 (Homo sapiens, UniProt P10635); assay: Inhibition of CYP2D6; assay type: ADME
[11] = target: Voltage-gated inwardly rectifying potassium channel KCNH2 (Homo sapiens, UniProt Q12809); assay: Inhibition of human ERG binding
[12] = target: Growth hormone secretagogue receptor type 1 (Homo sapiens, UniProt Q92847); assay: Inhibition of human Ghrelin receptor
[13] = Distribution coefficient, log D at pH 7.4; assay type: physicochemical; details: octanol/water
[14] = Clearance in rat; assay type: ADME, organism-based; details: in vivo
[15] = Oral bioavailability in rat; assay type: ADME, organism-based; details: in vivo
[16] = Clearance in dog; assay type: ADME, organism-based, Canis lupus familiaris; details: in vivo
[17] = Oral bioavailability in dog; assay type: ADME, organism-based, Canis lupus familiaris; details: in vivo
[18] = test system: Stomach; assay: Potentiation of electrical field stimulation-induced contraction in New Zealand white rabbit gastric antrum at 10 uM; assay type: functional; details: Oryctolagus cuniculus
[19] = test system: Stomach; assay: Potentiation of electrical field stimulation-induced contraction in New Zealand white rabbit gastric antrum at 3 uM; assay type: functional; details: Oryctolagus cuniculus
[20] = test system: Stomach; assay: Potentiation of electrical field stimulation-induced contraction in New Zealand white rabbit gastric antrum at 1 uM; assay type: functional; details: Oryctolagus cuniculus
[21] = test system: Stomach; assay: Potentiation of electrical field stimulation-induced contraction in New Zealand white rabbit gastric antrum at 0.3 uM; assay type: functional; details: Oryctolagus cuniculus
[22] = test system: Stomach; assay: Potentiation of electrical field stimulation-induced contraction in New Zealand white rabbit gastric antrum at 1.5 uM; assay type: functional; details: Oryctolagus cuniculus
[23] = target: T1, Motilin receptor; assay: Agonist activity at human recombinant motilin receptor expressed in CHO cells by FLIPR assay; assay type: functional, cell-based

T2 sequence (P08684 whole entry): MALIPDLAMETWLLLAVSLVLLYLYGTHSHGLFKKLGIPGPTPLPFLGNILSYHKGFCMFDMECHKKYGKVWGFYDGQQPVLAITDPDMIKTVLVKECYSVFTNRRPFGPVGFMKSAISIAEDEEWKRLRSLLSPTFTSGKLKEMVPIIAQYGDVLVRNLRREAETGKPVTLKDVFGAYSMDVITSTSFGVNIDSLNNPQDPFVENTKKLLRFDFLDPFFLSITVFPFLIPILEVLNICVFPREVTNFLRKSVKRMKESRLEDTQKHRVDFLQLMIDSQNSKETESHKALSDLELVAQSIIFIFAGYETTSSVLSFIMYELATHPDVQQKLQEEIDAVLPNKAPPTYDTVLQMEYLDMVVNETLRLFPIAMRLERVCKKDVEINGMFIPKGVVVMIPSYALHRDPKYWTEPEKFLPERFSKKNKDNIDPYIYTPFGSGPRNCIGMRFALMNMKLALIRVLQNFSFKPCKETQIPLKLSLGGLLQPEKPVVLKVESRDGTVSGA
T1 sequence (O43193 whole entry): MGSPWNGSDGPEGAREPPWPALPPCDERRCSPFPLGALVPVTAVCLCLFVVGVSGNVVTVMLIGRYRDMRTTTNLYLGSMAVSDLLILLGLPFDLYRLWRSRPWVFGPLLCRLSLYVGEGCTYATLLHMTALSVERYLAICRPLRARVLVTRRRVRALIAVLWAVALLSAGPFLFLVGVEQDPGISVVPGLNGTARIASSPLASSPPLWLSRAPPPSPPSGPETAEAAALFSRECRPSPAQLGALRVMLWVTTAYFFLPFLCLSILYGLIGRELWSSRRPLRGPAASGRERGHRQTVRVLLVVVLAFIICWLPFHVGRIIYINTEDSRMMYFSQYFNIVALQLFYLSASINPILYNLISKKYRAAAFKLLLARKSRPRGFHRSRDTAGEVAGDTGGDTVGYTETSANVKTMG
Sequence of Cytochrome P450 2C9 (P11712 whole entry): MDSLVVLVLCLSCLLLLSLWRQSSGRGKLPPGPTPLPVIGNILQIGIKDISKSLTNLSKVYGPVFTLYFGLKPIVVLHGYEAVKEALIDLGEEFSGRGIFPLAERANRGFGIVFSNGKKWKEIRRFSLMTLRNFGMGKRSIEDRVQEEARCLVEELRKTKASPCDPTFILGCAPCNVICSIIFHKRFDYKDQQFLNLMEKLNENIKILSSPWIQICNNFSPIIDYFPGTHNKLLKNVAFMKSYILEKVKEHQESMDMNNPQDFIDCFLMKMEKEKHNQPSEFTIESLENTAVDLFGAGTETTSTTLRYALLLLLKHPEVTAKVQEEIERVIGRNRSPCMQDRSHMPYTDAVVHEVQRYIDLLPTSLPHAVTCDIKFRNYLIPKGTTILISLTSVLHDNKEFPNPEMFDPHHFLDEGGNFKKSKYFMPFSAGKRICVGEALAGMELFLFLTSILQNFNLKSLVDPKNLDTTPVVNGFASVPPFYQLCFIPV
Sequence of Growth hormone secretagogue receptor type 1 (Q92847 whole entry): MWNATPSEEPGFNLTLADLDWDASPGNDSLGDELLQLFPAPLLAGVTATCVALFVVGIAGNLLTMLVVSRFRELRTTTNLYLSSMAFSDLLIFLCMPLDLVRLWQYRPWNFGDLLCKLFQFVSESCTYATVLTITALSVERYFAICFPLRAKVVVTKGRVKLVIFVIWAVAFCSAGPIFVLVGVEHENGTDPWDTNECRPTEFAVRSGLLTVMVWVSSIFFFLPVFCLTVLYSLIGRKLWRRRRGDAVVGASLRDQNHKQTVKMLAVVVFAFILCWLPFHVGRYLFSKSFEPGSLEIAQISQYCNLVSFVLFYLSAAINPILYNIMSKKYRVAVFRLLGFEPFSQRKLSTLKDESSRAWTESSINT
Sequence of Cytochrome P450 2C19 (P33261 whole entry): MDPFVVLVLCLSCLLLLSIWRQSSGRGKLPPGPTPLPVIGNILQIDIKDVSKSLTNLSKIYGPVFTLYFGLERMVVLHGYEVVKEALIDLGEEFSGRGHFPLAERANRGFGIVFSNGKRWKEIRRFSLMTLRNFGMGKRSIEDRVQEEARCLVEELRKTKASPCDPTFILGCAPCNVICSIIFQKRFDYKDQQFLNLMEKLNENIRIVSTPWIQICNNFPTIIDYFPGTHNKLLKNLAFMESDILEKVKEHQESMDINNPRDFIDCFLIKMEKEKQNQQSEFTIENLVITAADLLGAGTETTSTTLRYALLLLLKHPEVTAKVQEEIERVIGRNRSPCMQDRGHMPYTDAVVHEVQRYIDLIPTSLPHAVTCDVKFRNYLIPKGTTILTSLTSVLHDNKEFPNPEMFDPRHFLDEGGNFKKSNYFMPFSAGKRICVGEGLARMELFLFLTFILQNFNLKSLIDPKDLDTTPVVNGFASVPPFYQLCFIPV
Sequence of Cytochrome P450 2D6 (P10635 whole entry): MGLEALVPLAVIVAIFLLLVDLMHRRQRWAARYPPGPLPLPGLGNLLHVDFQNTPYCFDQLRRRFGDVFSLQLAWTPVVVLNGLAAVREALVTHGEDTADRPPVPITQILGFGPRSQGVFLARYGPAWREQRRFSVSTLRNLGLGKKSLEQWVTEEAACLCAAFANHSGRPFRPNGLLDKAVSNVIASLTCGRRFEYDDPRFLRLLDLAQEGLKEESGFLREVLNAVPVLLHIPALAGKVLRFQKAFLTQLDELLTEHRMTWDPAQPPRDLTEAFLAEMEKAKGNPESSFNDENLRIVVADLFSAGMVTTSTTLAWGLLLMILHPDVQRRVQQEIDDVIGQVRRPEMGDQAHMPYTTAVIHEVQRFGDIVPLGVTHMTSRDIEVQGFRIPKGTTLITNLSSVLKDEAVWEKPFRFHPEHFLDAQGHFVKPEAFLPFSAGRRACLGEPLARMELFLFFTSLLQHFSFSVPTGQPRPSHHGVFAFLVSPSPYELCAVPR
Sequence of Voltage-gated inwardly rectifying potassium channel KCNH2 (Q12809 whole entry): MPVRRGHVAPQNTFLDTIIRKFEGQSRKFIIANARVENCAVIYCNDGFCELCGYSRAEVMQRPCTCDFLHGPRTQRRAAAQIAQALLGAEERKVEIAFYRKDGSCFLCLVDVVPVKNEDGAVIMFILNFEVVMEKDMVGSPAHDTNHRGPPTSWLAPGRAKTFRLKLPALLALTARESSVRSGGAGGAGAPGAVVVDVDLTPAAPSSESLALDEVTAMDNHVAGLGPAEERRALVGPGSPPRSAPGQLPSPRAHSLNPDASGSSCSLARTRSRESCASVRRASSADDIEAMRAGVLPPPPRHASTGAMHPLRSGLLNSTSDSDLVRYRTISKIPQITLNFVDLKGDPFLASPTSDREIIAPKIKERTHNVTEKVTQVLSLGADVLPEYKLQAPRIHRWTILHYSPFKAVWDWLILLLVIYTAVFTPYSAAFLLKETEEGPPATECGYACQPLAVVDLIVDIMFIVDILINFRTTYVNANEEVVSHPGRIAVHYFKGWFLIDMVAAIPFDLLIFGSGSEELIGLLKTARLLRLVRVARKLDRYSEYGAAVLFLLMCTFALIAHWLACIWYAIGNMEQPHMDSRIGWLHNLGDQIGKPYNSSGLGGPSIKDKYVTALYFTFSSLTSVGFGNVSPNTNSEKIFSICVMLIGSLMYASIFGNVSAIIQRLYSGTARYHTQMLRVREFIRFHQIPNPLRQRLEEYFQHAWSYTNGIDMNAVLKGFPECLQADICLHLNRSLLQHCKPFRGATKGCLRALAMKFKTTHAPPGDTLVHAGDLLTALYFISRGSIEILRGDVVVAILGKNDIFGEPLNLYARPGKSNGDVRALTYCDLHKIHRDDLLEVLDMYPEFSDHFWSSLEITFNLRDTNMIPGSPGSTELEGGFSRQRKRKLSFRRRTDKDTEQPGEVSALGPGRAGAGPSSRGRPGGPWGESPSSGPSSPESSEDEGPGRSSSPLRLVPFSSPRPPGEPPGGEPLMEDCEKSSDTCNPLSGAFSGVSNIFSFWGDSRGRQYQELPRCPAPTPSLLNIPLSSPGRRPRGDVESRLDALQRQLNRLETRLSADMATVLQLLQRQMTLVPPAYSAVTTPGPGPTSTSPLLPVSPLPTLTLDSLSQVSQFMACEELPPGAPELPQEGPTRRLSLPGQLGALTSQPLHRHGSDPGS

SMILES | EC50 [1] [nM] | CL [2] [mL/min/g] | CL [3] [mL/min/g] | IC50 [4] [nM] | IC50 [5] [nM] | further results
COc1cccc(CCN(Cc2ccccc2-c2ccc(CN3CCNCC3)cc2)C(=O)COc2ccccc2)c1 | 251 |  |  |  |  | 
C[C@@H]1CN(Cc2ccc(-c3cccnc3C(=O)N3CCC(Nc4ccc(C(N)=O)cc4)CC3)cc2)C[C@H](C)N1 | 2510 |  |  |  |  | 
COc1ccc(NC2CCN(C(=O)c3ncccc3-c3ccc(CN4C[C@@H](C)N[C@@H](C)C4)cc3)CC2)cc1 | 1000 |  |  |  |  | 
C[C@@H]1CN(Cc2ccc(-c3cccnc3C(=O)N3CCC(Nc4cccc(F)c4)CC3)cc2)C[C@H](C)N1 | 6.31 | 4.4 | 6.5 |  |  | 
Cc1ccc(S(=O)(=O)NCC(=O)N(C)Cc2ccccc2-c2ccc(CN3C[C@@H](C)N[C@@H](C)C3)cc2)cc1 | 20 |  |  |  |  | 
C[C@@H]1CN(Cc2ccc(-c3ccccc3CN(C)C(=O)COc3ccc(F)cc3)cc2)C[C@H](C)N1 | 31.6 |  |  | 6000 | 7300 | 
C[C@@H]1CN(Cc2ccc(-c3cccnc3C(=O)N3CCC(Nc4cccc(F)c4)CC3)cc2F)C[C@H](C)N1 | 10 | 9.4 | 12 |  |  | 
COc1cc(-c2cccnc2C(=O)N2CCC(Nc3ccc(F)cc3)CC2)ccc1CN1C[C@@H](C)N[C@@H](C)C1 | 5.01 | 5.3 | 5.9 |  |  | 
COCCCN(Cc1ccccc1-c1ccc(CN2CCNCC2)cc1)C(=O)COc1ccccc1 | 398 |  |  |  |  | 
C[C@@H]1CN(Cc2ccc(-c3ccccc3CN(C)C(=O)COc3ccccc3)cc2)C[C@H](C)N1 | 79.4 | 4.9 | 9.5 | 7000 | 24000 | 
C[C@@H]1CN(Cc2ccc(-c3ccccc3CN(C)C(=O)CSc3ccccc3)cc2)C[C@H](C)N1 | 3.16 |  |  |  |  | 
C[C@@H]1CN(Cc2ccc(-n3ccnc3C(=O)N3CCC(Nc4cccc(F)c4)CC3)cc2)C[C@H](C)N1.Cl |  |  |  |  |  | solubility [6]: ≥ 500 µg/mL
CCN(CCc1ccccc1)C(=O)c1ccccc1-c1ccc(CN2C[C@@H](C)N[C@@H](C)C2)cc1 | 7.94 | 40 | 26 | 900 | 1500 | 
C[C@@H]1CN(Cc2ccc(-c3cccnc3C(=O)N3CCC(Nc4ccc(F)c(F)c4)CC3)cc2)C[C@H](C)N1 | 2 | 7 | 5.9 |  |  | 
C[C@@H]1CN(Cc2ccc(-c3cccnc3C(=O)N3CCC(Cc4ccc(F)cc4)CC3)cc2)C[C@H](C)N1 | 10 | 16 | 16 | 13000 | 5600 | 
C[C@@H]1CN(Cc2ccc(-c3ccccc3CN(C)C(=O)Cc3ccc(F)cc3)cc2)C[C@H](C)N1 | 50.1 |  |  |  |  | 
C[C@@H]1CN(Cc2ccc(-c3ccccc3CN(C)C(=O)Cc3cccc(Cl)c3)cc2)C[C@H](C)N1 | 79.4 | 20 | 17 | 1400 | 1500 | 
C[C@@H]1CN(Cc2ccc(-c3ccccc3CN(C)C(=O)CS(=O)(=O)c3ccccc3)cc2)C[C@H](C)N1 | 10 | 6.8 | 4.3 | 3000 | 8900 | 
C[C@@H]1CN(Cc2ccc(-c3cccnc3C(=O)N3CCC(Nc4ccc(C#N)cc4)CC3)cc2)C[C@H](C)N1 | 631 |  |  |  |  | 
C[C@@H]1CN(Cc2ccc(-c3cccnc3C(=O)N3CCC(Nc4cccc(C#N)c4)CC3)cc2)C[C@H](C)N1 | 20 | 3.5 | 4.6 |  |  | 

SMILES | EC50 [1] [nM] | CL [2] [mL/min/g] | CL [3] [mL/min/g] | IC50 [4] [nM] | IC50 [5] [nM] | further results
C[C@@H]1CN(Cc2ccc(-c3ccccc3C(=O)N3CCC(NC(=O)c4ccc(F)cc4)CC3)cc2)C[C@H](C)N1 | > 10000 |  |  |  |  | 
C[C@@H]1CN(Cc2ccc(-c3cccnc3C(=O)N3CCC(Nc4ccc(F)cc4)CC3)cc2)C[C@H](C)N1 | 20 | 2.6 | 2.8 | > 100000 | > 100000 | IC50 [7]: > 100000 nM; IC50 [8]: > 100000 nM; IC50 [9]: > 100000 nM; IC50 [10]: 15000 nM; IC50 [11]: > 31600 nM; EC50 [12]: 100 nM; logD [13]: 0.72; clearance [14]: 53 mL/min/kg; bioavailability [15]: 13%; clearance [16]: 19 mL/min/kg; bioavailability [17]: 58%; Emax at 10 µM [18]: 486%; Emax at 3 µM [19]: 343%; Emax at 1 µM [20]: 299%; Emax at 0.3 µM [21]: 168%
C[C@@H]1CN(Cc2ccc(-c3ccccc3C(=O)N3CCC(Cc4ccc(F)cc4)CC3)cc2)C[C@H](C)N1 | 10 | 29 | 7 | 600 | 500 | 
C[C@@H]1CN(Cc2ccc(-c3ccccc3C(=O)N3CCC(Nc4ccccc4)CC3)cc2)C[C@H](C)N1 | 5.01 | 7 | 20 | 12000 | 17000 | 
C[C@@H]1CN(Cc2ccc(-c3ccccc3C(=O)N3CCC(C(=O)c4ccc(F)cc4)CC3)cc2)C[C@H](C)N1 | 63.1 |  |  | 4800 | 3600 | 
C[C@@H]1CN(Cc2ccc(-n3ccnc3C(=O)N3CCC(Nc4cccc(F)c4)CC3)cc2)C[C@H](C)N1 | 15.8 | 3.4 | 4.1 | 58000 | 46000 | IC50 [7]: 74000 nM; IC50 [8]: > 100000 nM; IC50 [9]: > 100000 nM; IC50 [10]: 29000 nM; EC50 [12]: 501 nM; logD [13]: 0.82; clearance [14]: 61 mL/min/kg; bioavailability [15]: 17%; Emax at 3 µM [19]: 224%; Emax at 0.3 µM [21]: 73%; Emax at 1.5 µM [22]: 302%
C[C@@H]1CN(Cc2ccc(-c3ccccc3C(=O)N3CCC(Nc4ccc(F)cc4)CC3)nc2)C[C@H](C)N1 | > 10000 |  |  |  |  | 
C[C@@H]1CN(Cc2cnc(-c3ccccc3C(=O)N3CCC(Nc4ccc(F)cc4)CC3)s2)C[C@H](C)N1 | 398 |  |  |  |  | 
C[C@@H]1CN(Cc2ccc(-c3ccccc3C(=O)N3CCC(Nc4ccc(Cl)cc4)CC3)cc2)C[C@H](C)N1 | 50.1 | 8 | 33 | 5200 | 3500 | 
C[C@@H]1CN(Cc2ccc(-c3cccnc3C(=O)N3CCC(Nc4ccc(F)cc4)CC3)cc2)C[C@H](C)N1.Cl |  |  |  |  |  | solubility [6]: ≥ 1000 µg/mL
COc1cccc(CCN(Cc2ccccc2-c2ccc(CN3C[C@@H](C)N[C@@H](C)C3)cc2)C(=O)NC2CCCCC2)c1 | 50.1 | > 50 | 23 | 200 | 400 | EC50 [23]: 10 nM
C[C@@H]1CN(Cc2ccc(-c3cccnc3C(=O)N3CCC(Nc4ccccc4C#N)CC3)cc2)C[C@H](C)N1 | 794 |  |  |  |  | 
Cc1cc(CC(=O)N(C)Cc2ccccc2-c2ccc(CN3C[C@@H](C)N[C@@H](C)C3)cc2)on1 | 1000 | 2.4 | 2.9 | 40000 | > 100000 | 
CC(C)CCC(=O)N(C)Cc1ccccc1-c1ccc(CN2C[C@@H](C)N[C@@H](C)C2)cc1 | 251 |  |  |  |  | 
C[C@@H]1CN(Cc2ccc(-c3ccccc3C(=O)N3CCC(Oc4ccc(F)cc4)CC3)cc2)C[C@H](C)N1 | 63.1 |  |  |  |  | 
C[C@@H]1CN(Cc2ccc(-c3cccnc3C(=O)N3CCC(Nc4ccc(F)cc4)CC3)cc2F)C[C@H](C)N1 | 3.98 | 5.5 | 6.5 |  |  | 
C[C@@H]1CN(Cc2ccc(N3CCCC3C(=O)N3CCC(Nc4cccc(F)c4)CC3)cc2)C[C@H](C)N1 (some centres undefined) | 2510 |  |  |  |  | 
C[C@@H]1CN(Cc2ccc(-c3cccnc3C(=O)N3CCC(Nc4ccccc4F)CC3)cc2)C[C@H](C)N1 | 50.1 |  |  |  |  | 
C[C@@H]1CN(Cc2ccc(-c3ccccc3C(=O)N3CCC(Nc4ccc(F)cc4)CC3)cc2)C[C@H](C)N1 | 2.51 |  |  |  |  | 
CC[C@H]1OC(=O)[C@H](C)[C@@H](O[C@H]2C[C@@](C)(OC)[C@@H](O)[C@H](C)O2)[C@H](C)[C@@H](O[C@@H]2O[C@H](C)C[C@H](N(C)C)[C@H]2O)[C@](C)(O)C[C@@H](C)C(=O)[C@H](C)[C@@H](O)[C@]1(C)O [ERYTHROMYCIN] |  |  |  |  |  | Emax at 10 µM [18]: 368%; Emax at 3 µM [19]: 490%; Emax at 1 µM [20]: 189%; Emax at 0.3 µM [21]: 69%
